Assay results published in paper PMC7254805 (ACS Omega, 2020).
In brackets after ≈: the same amount, converted by molar mass. Entries after “also recorded” stand apart in the source; their conditions may differ.

Experiments:
HCV NS3/4A protease = HCV NS3/4A protease (Hepatitis C virus, UniProt P26662); assay: HCV NS3/4A protease fluorimetric activity assay; assay type: biochemical
In short: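 Purified single-chain NS3/4A (scNS3/4A, 0.1 μM) is pre-incubated with test compound, then purified EGFP-NS5A/B-CBD fusion substrate (0.5 μM) is added for 1 h at 37 °C. Cellulose slurry stops the reaction; after centrifugation, supernatant fluorescence is read at 484/538 nm. Compounds are screened at 50 μM, with dose response over 10–100 μM. Activity is relative to a no-compound reaction (100%); telaprevir is the positive control.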

trypsin = trypsin (Sus scrofa, UniProt P00761); assay: Cellular serine protease; assay type: biochemical; conditions: up to 250 μM
In short: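 Trypsin is pre-incubated with increasing test compound concentrations, then FITC-labelled casein substrate is added for 1 h at 37 °C. The reaction is stopped with trichloroacetic acid (6.1 N) and centrifuged. Supernatant fluorescence is read at excitation 485 nm and emission 538 nm. Activity is expressed relative to a no-compound reaction (100%); G. max trypsin inhibitor is the positive control.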

BALB/c mice [1] = assay: Sub-acute; assay type: in vivo
In short: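 Sub-acute oral toxicity per OECD 407 in BALB/c mice. Test compounds are given orally daily for 28 consecutive days at 1000 or 500 mg/kg b. wt/day, in water or PEG-400. Vehicle controls receive water or PEG-400 at 200 μL/day/mouse. Body weight, food and water intake, behaviour and toxicity signs are recorded. Liver sections (5 μm) are H&E-stained for light microscopy.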

[2] = Oral bioavailability in mice, plasma RP-HPLC; assay type: in vivo, BALB/c mice
BALB/c mice [3] = assay: Acute oral toxicity in mice; assay type: in vivo; conditions: for maximum acute tolerance dose: BALB/c mice
Huh7.5 cells = assay: Cell viability MTT assay; assay type: cell-based; conditions: up to 5 mM
In short: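 Huh7.5 cells are seeded at 2 × 10^4 per well in DMEM with 10% serum and incubated overnight at 37 °C. After 12 h, cells are treated with a range of test compound concentrations, and viability is read by MTT. Untreated cells serve as control. Data are mean ± SD of three independent experiments; CC50 is taken from the dose response.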

[4] = tested on: Huh7 cells harboring HCV monocistronic replicon genotype 2a (Rep2a); assay: HCV replication assay in Rep2a cell line; assay type: cell-based, HCV genotype 2a; conditions: at 250 μM, compared with Telaprevir
Aqueous solubility = assay type: physicochemical; conditions: water
[5] = BALB/c, mouse, plasma, po, 500 mg/kg

Chain of HCV NS3/4A protease (P26662 1027-1208, other chains not shown): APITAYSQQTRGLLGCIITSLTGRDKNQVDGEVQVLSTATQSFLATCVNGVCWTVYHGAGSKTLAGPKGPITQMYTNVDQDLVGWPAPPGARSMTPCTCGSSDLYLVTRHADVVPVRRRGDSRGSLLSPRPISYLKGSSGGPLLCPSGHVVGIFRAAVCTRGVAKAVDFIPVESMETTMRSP
Chain of trypsin (P00761 9-231): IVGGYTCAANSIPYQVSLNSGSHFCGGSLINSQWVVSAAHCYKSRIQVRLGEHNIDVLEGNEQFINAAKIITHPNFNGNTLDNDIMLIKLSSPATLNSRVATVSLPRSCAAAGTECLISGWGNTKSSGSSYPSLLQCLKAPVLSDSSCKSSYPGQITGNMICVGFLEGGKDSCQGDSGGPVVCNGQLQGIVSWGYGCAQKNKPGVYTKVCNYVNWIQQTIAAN

With COc1ccc(CC(CC(=O)O)C(=O)O)cc1OC (centres unmarked) [D8, 2-(3,4-Dimethoxybenzyl)succinic Acid] the IC50 (HCV NS3/4A protease) was under 10 µM, the IC90 (HCV NS3/4A protease) was 50 µM and the “inhibition of trypsin activity” value (trypsin) was “did not show an inhibition; also recorded: does not occur even at 250 μM”. The “changes in general behavior and body weights” value (BALB/c mice [1]; 1000 mg/kg b. wt/day oral, 28 consecutive days) was “did not exhibit any undesirable changes”, the liver histology (BALB/c mice [1]; 1000 mg/kg b. wt/day oral, 28 days) was “normal histology” and the “plasma concentration after 2 h” value ([2]; 500 mg/kg p.o) was 595 μg mL^–1. For the same compound, the Cmax [2, 5] was about 595 µg/mL, the Tmax [2, 5] was 1 h and the half-life [2, 5] was 2 h. For the same compound, the liver histology (BALB/c mice [3]; maximum acute tolerance dose 4000 mg/kg b. wt p.o, vs water control) was “normal histoarchitecture”, the death of mice (BALB/c mice [3]; oral, 5000 mg/kg b. wt) was 40% and the death of mice (BALB/c mice [3]; oral, 5250 mg/kg b. wt) was 100%. The “maximum acute tolerance dose” value (BALB/c mice [3]; oral) was 4000 mg/kg b. wt, the “tolerance dose relative to phyllanthin” value (BALB/c mice [3]; oral, D8 4000 vs phyllanthin 1500 mg/kg) was about 2.5 times and the cellular toxicity (Huh7.5 cells) was “did not induce any toxicity; also recorded: no perceptible cellular toxicity”. The “reduction in HCV negative strand synthesis” value [4] was “matching that of the inhibition by Telapravir”.
In the case of COC[C@@H](Cc1ccc(OC)c(OC)c1)[C@@H](COC)Cc1ccc(OC)c(OC)c1 [phyllanthin, reference compound], the IC50 (HCV NS3/4A protease) is reported as about 50 µM, the “changes in general behavior and body weights” value (BALB/c mice [1]; 500 mg/kg b. wt/day oral in PEG-400, 28 consecutive days) is reported as “did not exhibit any undesirable changes” and the “bioavailability (plasma, up to 24 h)” value ([2]; 500 mg/kg b. wt p.o) is reported as “could not observe any bioavailability”. The “absorbed concentration in plasma” value ([2]; 1500 mg/kg b. wt p.o) was “very low concentration”, the death of mice (BALB/c mice [3]; oral, 2000 mg/kg b. wt) was 100% and the “maximum acute tolerance dose” value (BALB/c mice [3]; oral) was 1500 mg/kg b. wt. For the same compound, the solubility (Aqueous solubility) was 250 µg/mL (≈ 597 µM).
